ARFGAP1 inh – inhibitors of rat ARFGAP1 GAP activity, primary screen, biochemical, fluorescence polarization, GDP tracer; ADP-ribosylation factor GTPase-activating protein 1 (Rattus norvegicus), Q62848; Arfgap1-stimulated ARF1 GTP hydrolysis, GDP FP detection; inhibition, % at 16.5 µM; hit rate 0.26% among 360,000;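 active means inhibition above a per-plate limit, mean inhibition of low control wells plus 3 SD, cut at about 25% in these data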;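 further: 0% = DMSO wells with enzyme and 100% = wells lacking Arfgap1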
Target sequence (Q62848 1-136 limits assumed): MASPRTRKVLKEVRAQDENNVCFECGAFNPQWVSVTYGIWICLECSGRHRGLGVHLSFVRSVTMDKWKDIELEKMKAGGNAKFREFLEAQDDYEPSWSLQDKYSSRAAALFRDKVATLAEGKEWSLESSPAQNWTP
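Replicates: Single well per compound | Assay system: Truncated rat Arfgap1 GAP domain | Control set: No-Arfgap1 wells (100%) versus DMSO full-reaction wells (0%) | Times: Enzyme reaction 120 min at 25 °C after 20 min preincubation | Reagent: Human ARF1(Δ1-17)-GTP substrate | Measured by: Tracer-displacement fluorescence polarization with EDTA stop, 620/688 nm | Measure: Percent inhibition of Arfgap1-stimulated GTP hydrolysis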
Tn7 DDE FP – inhibitors of Tn7 peptide binding to fibrin DD(E), primary screen, biochemical, fluorescence polarization, human fibrin, Tn7 probe. Fibrinogen beta chain (Homo sapiens), P02675. FP displacement of FITC-Tn7 peptide from fibrin DD(E); 0% = median of compound wells per plate. inhibition, % at 8.3 µM. hit rate 0.13% among 370,000. AID 720508, 2013;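 active means inhibition above the mean of compounds falling within the control limits plus 3 SD of them, cut at about 14% in these data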;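 further: 0% = plate median of compound wells and 100% = 10 µM Aha-Tn7 peptide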
Target sequence (P02675 whole entry, looked up): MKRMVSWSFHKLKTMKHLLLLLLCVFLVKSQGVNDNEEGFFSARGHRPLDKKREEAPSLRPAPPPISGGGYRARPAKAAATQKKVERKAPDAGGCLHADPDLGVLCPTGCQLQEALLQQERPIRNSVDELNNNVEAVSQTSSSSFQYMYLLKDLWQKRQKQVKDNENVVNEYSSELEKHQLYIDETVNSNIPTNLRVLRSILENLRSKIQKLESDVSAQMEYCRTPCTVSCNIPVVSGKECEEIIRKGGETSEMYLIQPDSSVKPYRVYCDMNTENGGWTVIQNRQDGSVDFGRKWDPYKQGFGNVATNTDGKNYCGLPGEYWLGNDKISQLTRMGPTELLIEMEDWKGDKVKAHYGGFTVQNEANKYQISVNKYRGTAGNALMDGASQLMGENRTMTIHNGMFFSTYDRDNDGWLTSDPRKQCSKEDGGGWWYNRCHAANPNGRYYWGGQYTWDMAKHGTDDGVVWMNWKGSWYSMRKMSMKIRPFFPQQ
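assay system = human clot-derived fibrin DD(E) complex | quantity = Fibrin-DD(E) at 2 µM final | timing = 10 min preincubation, 3 h with tracer, room temperature | signal = fluorescence polarization | measure = percent inhibition | benchmarks = high control wells with 10 µM unlabelled Aha-Tn7 peptide (full inhibition) | replicates = singlicate testing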
ASAP1 GAP inh – inhibitors of human ASAP1 ArfGAP activity, primary screen, biochemical, fluorescence polarization. Arf-GAP with SH3 domain, ANK repeat and PH domain-containing protein 1 (Homo sapiens), …. ASAP1-stimulated ARF1 GTP hydrolysis, GDP FP detection. inhibition, % at 16.5 µM. hit rate 0.19% among 360,000. AID 624377, 2012; in the data active means inhibition above about 25%;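 further: 0% = vehicle with enzyme and substrate and 100% = no enzyme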
Tn6 DDE FP – inhibitors of Tn6 peptide binding to fibrin DD(E), primary screen, biochemical, fluorescence polarization, human fibrin, Tn6 probe; Fibrin DD(E) TRITC-Tn6 fluorescence polarization displacement; hit rate 0.21% among 370,000; inhibition, % at 8.3 µM; Fibrinogen beta chain (Homo sapiens), P02675;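 active means inhibition above a per-campaign cutoff: mean of compounds within control limits plus 3 SD, cut at about 15% in these data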;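 further: 0% = median of all compound wells on the plate and 100% = blocking peptide control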
DDE Tn7 confirm – inhibitors of Tn7 peptide binding to fibrin DD(E), confirmation, biochemical, fluorescence polarization, human fibrin, Tn7 probe; FP displacement of TRITC-Tn7 peptide from DD(E); 0% set at plate's compound-well median; hit rate 5% among 460; AID 720628, 2013; shares compounds with Tn7 DDE FP; inhibition, % at 8.3 µM;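 active means inhibition above the campaign cutoff, the mean of compounds within control limits plus 3 SD, cut at about 14% in these data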;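 further: 100% = median FP of high control wells holding Aha-Tn7 inhibitor peptide; displacers lower polarization since freed probe rises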
DDE Tn7 FP ctr – counter-screen hit for Tn7 peptide-fibrin DD(E) binding disruption; shares compounds with Tn7 DDE FP; hit rate 3% among 460; AID 720633; inhibition, % at 8.3 µM; TRITC-Tn7 probe displacement, fluorescence polarization;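 active means inhibition above the cutoff, the mean of compounds lying between the control bounds plus 3 SD of those compounds, cut at about 17% in these data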;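 further: 0% = median of compound sample wells and 100% = excess unlabeled Aha-Tn7 peptide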
Starred values were filed as active, the others as inactive; nt = not tested or not shown. The list is not random: actives were taken first. Their share in the collection is about 0.74%.

SMILES | ARFGAP1 inh | Tn7 DDE FP | ASAP1 GAP inh | Tn6 DDE FP | DDE Tn7 confirm | DDE Tn7 FP ctr
CCN(C(=O)COC(=O)c1cc(Cl)ccc1OC)c1c(N)n(Cc2ccccc2)c(=O)[nH]c1=O | 3 | 14* | -4 | 11 | -1 | -4
O=C1NC(=S)SC1=Cc1cccs1 | -17 | 14* | -5 | 8 | -6 | -8
CC1(C)CC(=O)C2=C(C1)Nc1ccccc1NC2c1ccccc1F (stereo unspecified) | -2 | 7 | 4 | -2 | nt | nt
CCOP(=O)(c1ccccc1)C(O)c1ccc([N+](=O)[O-])cc1 (stereo unspecified) | 3 | 16* | -10 | 4 | 0 | -5
COC(=O)/C=C/C(=O)Nc1cccc(C(F)(F)F)c1 | 6 | 14* | -11 | 3 | -2 | -3
COc1ccccc1OCC(=O)N1CCN(c2ccccc2OC)CC1 | -18 | 19* | 4 | -6 | -3 | -7
CC1(C)CC(=O)C2=C(C1)N(Cc1ccco1)C(=O)C2(NC(=O)C1CCCCC1)C(F)(F)F (stereo unspecified) | -2 | 14* | -2 | -2 | 2 | 5
O=C(NCc1ccco1)C12CN(Cc3ccccc3)CC1C(c1ccc([N+](=O)[O-])cc1)=NO2 (stereo unspecified) | 15 | -5 | 6 | 4 | nt | nt
COc1ccc([C@H]2CC(=O)C=C(c3ccc(Cl)c(F)c3)C2)cc1 | 3 | 14* | -7 | -7 | 7 | 5
C[C@@H]1ON(C)[C@H]2C[C@H]3c4[nH]c5c(-c6ccc7c(c6)OCO7)cccc5c4CCN3C[C@@H]12 | nt | -7 | nt | -1 | nt | nt
c1ccc(-c2ccc(CNC3CC3)cc2)cc1 | 3 | 14* | -2 | 10 | 6 | -1
COc1ccc(-c2c(Cc3ccccc3)nc(NC(=O)c3ccccc3F)n2C)cc1 | nt | 3 | nt | -3 | nt | nt
COc1ccc(CNC(=S)OC2CCC23CCC(c2ccccc2)CC3)cc1 (stereo unspecified) | nt | 8 | nt | 0 | nt | nt
COC(=O)[C@]12C[C@H](CC(=O)NCc3cccs3)C(=O)N(Cc3ccco3)C1=C[C@H](C(C)(C)C)O[C@@H]2C | nt | 4 | nt | 1 | nt | nt
Cc1ccc(NC(=O)CS(=O)CC(=O)N(c2ccc(C)cc2)C(C)C(=O)NC2CCCCC2)cc1 (stereo unspecified) | -4 | 15* | -3 | 13 | 9 | 7
CC(C)(C)/C(COc1ccccc1[N+](=O)[O-])=N/O | -3 | 1 | 2 | 4 | nt | nt
COc1ccccc1CN1C[C@@H]2C[C@@H](c3ccccc3C)N3CCC[C@@]23C1=O | -9 | 16* | 11 | 4 | -2 | -4
CC(C)(C)OC(=O)C(Oc1ccccc1[N+](=O)[O-])C(=O)OC(C)(C)C | 3 | 19* | -12 | 11 | 1 | 11
Cc1ccc(S(=O)(=O)NCCCNc2ccc([N+](=O)[O-])cc2)cc1 | -1 | -4 | 12 | 1 | nt | nt
NS(=O)(=O)c1ccc(CCNc2nn3c(-c4ccc(F)c(Cl)c4)cnc3s2)cc1 | 16 | 14* | 4 | 7 | 9 | 0
CCOc1cc(/C=C2\CCCc3c2nc2ccccc2c3C(=O)O)ccc1OC | 18 | 64* | -3 | -1 | 31* | -2
Cc1ccccc1NC(=O)CCCNC(=O)c1ccc(Cl)cc1 | 14 | -3 | 13 | -2 | nt | nt
CC1CC2(CC(C)(C(=O)CSc3nc4ccccc4s3)OC2=O)C(=O)O1 (stereo unspecified) | 8 | -2 | -4 | -4 | nt | nt
O=C(CSc1nnc(Cc2ccccc2)o1)N1CCCC1 | -12 | -3 | -6 | 9 | nt | nt
CC1CCN(CC(O)COCCC23CC4CC(CC(C4)C2)C3)CC1 (stereo unspecified) | -6 | 15* | 0 | 2 | 4 | -7
SMILES | ARFGAP1 inh | Tn7 DDE FP | ASAP1 GAP inh | Tn6 DDE FP | DDE Tn7 confirm | DDE Tn7 FP ctr
Cc1cccc(NC(=O)c2ccc(C(=O)c3ccccc3)cc2)n1 | 14 | 20* | 9 | -3 | 5 | -1
CC(C)C[C@H](NC1(C(=O)NC2CCCCC2)CCCCC1)C(=O)NCCc1c[nH]c2ccccc12 | nt | 0 | nt | -5 | nt | nt
CC1=C2NC(N)=[N+](CC3CC3)C(Cc3ccccc3)[C@@H]2n2c(=O)n(-c3ccccc3)c(=O)n2C1 (stereo partly specified) | nt | -4 | nt | -7 | nt | nt
CC(=O)c1nc(N2C(=O)CC(Cc3cccc(C)c3)C2=O)sc1C (stereo unspecified) | 4 | 16* | 8 | -6 | 2 | 2
COC(=O)[C@H]1C[C@@]2(N3CCCC3)c3ccccc3N[C@H]2N1S(C)(=O)=O | nt | -2 | nt | 8 | nt | nt
COC(=O)[C@]12C=CCN1[C@H](c1ccc(OC)c(OC)c1)c1c(c3ccccc3n1S(=O)(=O)c1ccc(C)cc1)C2 | nt | -4 | nt | -2 | nt | nt
COC(=O)[C@H](C(C)C)N(Cc1ccccc1)S(=O)(=O)CCN1CCCC1 | -12 | -7 | -4 | 5 | nt | nt
CN(C)S(=O)(=O)c1ccc(C(=O)NCC(=O)N/N=C/c2cccs2)cc1 | -14 | 15* | -3 | 9 | -2 | -3
O=C(Nc1ccc(Br)cc1)C1CCCN(C2=NS(=O)(=O)c3ccccc32)C1 (stereo unspecified) | -13 | 1 | -4 | 1 | nt | nt
CC(C)(CNc1ccc([N+](=O)[O-])cc1C#N)N1CCOCC1 | -5 | 15* | 6 | 2 | 5 | 2
Cc1ccc(-n2c(COc3ccccc3)nnc2SCC(=O)Nc2ccccc2-c2ccccc2)cc1 | nt | 6 | nt | -2 | nt | nt
Cc1cc(=O)n(Cc2ccco2)c(=S)[nH]1 | 7 | 16* | -11 | 5 | -2 | -8
Nc1nc(-n2cnnc2)nn1-c1ccccc1 | 10 | 5 | 1 | 2 | nt | nt
O=C1CCN2C=Nc3cccc4ccc1c2c34 | -5 | 63* | -12 | 3 | 30* | -8
COc1ccc(C(=O)N2CCN(c3ccc(NC(=O)c4ccco4)cc3)CC2)cc1 | -4 | 14* | -6 | -1 | -2 | -6
Nc1nc(N2C(=O)C3CC=CCC3C2=O)nn1-c1ccccc1 (stereo unspecified) | -1 | 16* | -5 | -5 | -2 | -3
COc1ccc(C2NN=C(c3c[nH]c4ccccc34)C2O)cc1 (stereo unspecified) | 4 | 1 | -2 | 3 | nt | nt
CCOC(=O)[C@]12CCCCC/C=C\1N(CCc1ccc(Cl)cc1)C(=O)[C@H]2CC(=O)N1CCN(C(=O)c2ccco2)CC1 | nt | 3 | nt | 1 | nt | nt
CCOC(=O)C(C)(C)Oc1cccc2c1S(=O)(=O)c1ccccc1-2 | -10 | 14* | 6 | 0 | 2 | 1

Screening data as filed in PubChem.
